This is an account of results in ChEMBL document CHEMBL5329173, “Proline pre-conditioning of Jurkat cells improves recovery after cryopreservation” (RSC Med Chem, 2023).

The source made the active and inactive calls. The rule behind the calls is not given here.

In data set [1] the test system is Jurkat E6.1. Description: Effect of compound on cryopreserved human Jurkat E6.1 cells recovery assessed as increase in post-thaw cell recovery at 200 mM preincubated for 24 hrs followed by media replacement and cryopreserved at -1 degreeC/min to -80 degreeC/min and measured after 24 hrs post-thaw by trypan blue exclusion method (Rvb=63 %). It counts as functional. The essentials: (§1)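 Cells were pre-incubated 24 h in medium with amino acid at the stated density, then the medium was replaced with fresh additive-free medium. Cells were adjusted to 1 × 10^6 cells per mL and held 10 min at room temperature in medium with 5% DMSO. They were cooled at −1 °C min−1 to −80 °C and stored ≥24 h. Thawing was 5 min in a 37 °C water bath, followed by culture at 37 °C, 5% CO2. Recovery relative to pre-freeze count was determined by trypan blue exclusion.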

Data set [2] can be described thus: Cytotoxicity against human Jurkat E6.1 cells assessed as cell growth inhibition at 100 mM incubated for 24 hrs by trypan blue exclusion method relative to control.
Data set [3] is described as follows: Cytotoxicity against human Jurkat E6.1 cells assessed as cell growth inhibition at 200 mM incubated for 24 hrs by trypan blue exclusion method relative to control. The settings on record: read-out: Activity. It counts as toxicity, cell-based. The essentials:
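Amino acid additives dissolved in complete Advanced RPMI 1640 (base medium contains 0.17 mM L-proline, 0.10 mM L-alanine) and sterile filtered. Jurkat cells seeded at 1 × 10^6 mL−1 and held 24 h at 37 °C, 5% CO2 without freezing. Counts taken every 4 h, with live/dead scored by trypan blue exclusion on an automated counter. Growth and viability were compared with additive-free medium; mean ± SD of independent experiments.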

Data set [4] relates to Jurkat E6.1. The data set can be described thus: Effect of compound on cryopreserved human Jurkat E6.1 cells recovery assessed as increase in post-thaw cell recovery at 0.5 millions/ml cell density at 200 mM preincubated for 24 hrs followed by media replacement and cryopreserved at -1 degreeC/min to -80 degreeC/min and measured after 24 hrs post-thaw by trypan blue exclusion method. It counts as functional. The essentials: as §1

The test system of data set [5] is Jurkat E6.1. The data set can be described thus: Effect of compound on cryopreserved human Jurkat E6.1 cells recovery assessed as increase in post-thaw cell recovery at 0.8 millions/ml cell density at 200 mM preincubated for 24 hrs followed by media replacement and cryopreserved at -1 degreeC/min to […] and measured after 24 hrs post-thaw by trypan blue exclusion method. It counts as functional, cell-based. The essentials: as §1

For data set [6], the system named is Jurkat E6.1. The data set can be described thus: Cytotoxicity against human Jurkat E6.1 cells assessed as decrease in metabolic activity at 200 mM incubated for 24 hrs by resazurin assay. It counts as toxicity, cell-based. The settings on record: jurkat e6.1, 24 h, 200000 µM. The essentials:
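Cells were incubated 24 h at 37 °C in medium containing 200 mM additive, then readjusted to 1 × 10^6 cells per mL. They were resuspended in resazurin solution made in additive-free complete medium and incubated 3 or 4 h at 37 °C. Fluorescence was read at 590/35 nm emission and expressed as % of untreated control. Mean ± SD, at least three independent experiments.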
On the technique in general: The colour change of resazurin is a common sign of viable cells or microbes.

As to `O=C(O)[C@@H]1CCCN1` [PROLINE], the results for the Activity with Jurkat E6.1 [1], in the data set on Jurkat E6.1 [4] and in the data set with Jurkat E6.1 [6] were 70%, 77% and “Non-Toxic”, respectively. In addition, the inhibition at 24 h, 100000 µM in data set [2] amounted to 34%. Further, the inhibition at 24 h, 200000 µM in data set [3] was found to be 46%. For the same compound, in the data set on Jurkat E6.1 [5], the outcome was Active.
For the compound `C[C@H](N)C(=O)O` [ALANINE], the Activity in the data set with Jurkat E6.1 [1] is listed as 49%; with Jurkat E6.1 [4], 83%; in the data set on Jurkat E6.1 [6] it was “Non-Toxic”. The inhibition at 24 h, 200000 µM in data set [3] came to 72%. Moreover, the outcome with Jurkat E6.1 [5] was Active.
On to `O=C(O)[C@H]1CCCN1` [D-PROLINE], for which the Activity in the data set on Jurkat E6.1 [1] is listed as 52%; in the data set with Jurkat E6.1 [6] it was “Toxic”. Besides, the inhibition at 24 h, 200000 µM in data set [3] stood at 107%.
